Reference: paper PMC5338039 (Biochemistry, 2017)
“Also recorded” adds a separate entry of the source.

Tests used:
[1] = target: T1, GPR55 F6.55L (Homo sapiens, UniProt Q9Y2T6, F246L); experiment: SRF luciferase assay, F6.55L mutant; type: cell-based
[2] = target: T2, WT GPR55 (Homo sapiens, UniProt Q9Y2T6); experiment: SRE luciferase assay, WT GPR55; type: cell-based
[3] = target: GPR55 Q7.36N (Homo sapiens, UniProt Q9Y2T6, Q271N); experiment: SRE luciferase assay, Q7.36N mutant; type: cell-based
How it was run: (§1)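 HA-tagged human GPR55 (WT or sequence-confirmed site-directed mutant, pcDNA3) co-transfected by lipofection with pGL4.33 luc2P/SRE reporter into HEK293 cells; 60,000 cells/well, switched to 1% FBS/DMEM after 5 h, overnight. Agonist test compounds (10 mM DMSO stocks) added for 5 h in serum-free DMEM, 37°C. Cells lysed 10 min at room temperature, luciferin injected, luminescence read immediately (RLU). EC50 from sigmoidal nonlinear regression.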

[4] = target: T3, GPR55 Y3.32F (Homo sapiens, UniProt Q9Y2T6, Y101F); experiment: SRF luciferase assay, Y3.32F mutant; type: cell-based
[5] = target: T4, GPR55 E3.29A (Homo sapiens, UniProt Q9Y2T6, E98A); experiment: SRE luciferase assay, E3.29A mutant; type: cell-based
How it was run: as §1

[6] = target: T5, GPR55 E3.29L (Homo sapiens, UniProt Q9Y2T6, E98L); experiment: SRF luciferase assay, E3.29L mutant; type: cell-based
[7] = target: T6, GPR55 C(10)A (Homo sapiens, UniProt Q9Y2T6, C10A); experiment: SRE luciferase assay, C; type: cell-based
How it was run: as §1

[8] = target: T1, GPR55 F6.55L; experiment: SRE luciferase assay, F6.55L mutant; type: cell-based
How it was run: as §1

[9] = target: T7, GPR55 K2.60A (Homo sapiens, UniProt Q9Y2T6, K80A); experiment: SRF luciferase assay, K2.60A mutant; type: cell-based
[10] = target: T3, GPR55 Y3.32F; experiment: SRE luciferase assay, Y3.32F mutant; type: cell-based
How it was run: as §1

[11] = target: GPR55 H(170)F (Homo sapiens, UniProt Q9Y2T6, H170F); experiment: SRE luciferase assay, H; type: cell-based
How it was run: as §1

[12] = target: T7, GPR55 K2.60A; experiment: SRE luciferase assay, K2.60A mutant; type: cell-based
How it was run: as §1

[13] = target: T5, GPR55 E3.29L; experiment: SRE luciferase assay, E3.29L mutant; type: cell-based
How it was run: as §1

[14] = target: T8, GPR55 M3.36A (Homo sapiens, UniProt Q9Y2T6, M105A); experiment: SRF luciferase assay, M3.36A mutant; type: cell-based
[15] = target: GPR55 Q6.58M (Homo sapiens, UniProt Q9Y2T6, Q249M); experiment: SRE luciferase assay, Q6.58M mutant; type: cell-based
How it was run: as §1

[16] = test system: GPR55; conditions: agonist screen of the NIH library; cited from earlier work
[17] = target: T9, GPR55 F6.55A (Homo sapiens, UniProt Q9Y2T6, F246A); experiment: SRF luciferase assay, F6.55A mutant; type: cell-based
[18] = target: T10, GPR55 C(260)A (Homo sapiens, UniProt Q9Y2T6, C260A); experiment: SRE luciferase assay, C; type: cell-based
How it was run: as §1

[19] = target: T8, GPR55 M3.36A; experiment: SRE luciferase assay, M3.36A mutant; type: cell-based
How it was run: as §1

[20] = target: T11, GPR55 Y3.32L (Homo sapiens, UniProt Q9Y2T6, Y101L); experiment: SRF luciferase assay, Y3.32L mutant; type: cell-based
[21] = target: T10, GPR55 C(260)A; experiment: SRF luciferase assay, C; type: cell-based
[22] = target: T6, GPR55 C(10)A; experiment: SRF luciferase assay, C; type: cell-based
[23] = target: T2, WT GPR55; experiment: SRF luciferase assay, WT GPR55; type: cell-based
[24] = target: T11, GPR55 Y3.32L; experiment: SRE luciferase assay, Y3.32L mutant; type: cell-based
How it was run: as §1

[25] = target: T12, GPR55 F6.48A (Homo sapiens, UniProt Q9Y2T6, F239A); experiment: SRF luciferase assay, F6.48A mutant; type: cell-based
[26] = target: T9, GPR55 F6.55A; experiment: SRE luciferase assay, F6.55A mutant; type: cell-based
How it was run: as §1

[27] = target: T12, GPR55 F6.48A; experiment: SRE luciferase assay, F6.48A mutant; type: cell-based
How it was run: as §1

[28] = target: GPR55 Q7.36A (Homo sapiens, UniProt Q9Y2T6, Q271A); experiment: SRE luciferase assay, Q7.36A mutant; type: cell-based
How it was run: as §1

[29] = target: T4, GPR55 E3.29A; experiment: SRF luciferase assay, E3.29A mutant; type: cell-based

T10 sequence (Q9Y2T6 whole entry C260A): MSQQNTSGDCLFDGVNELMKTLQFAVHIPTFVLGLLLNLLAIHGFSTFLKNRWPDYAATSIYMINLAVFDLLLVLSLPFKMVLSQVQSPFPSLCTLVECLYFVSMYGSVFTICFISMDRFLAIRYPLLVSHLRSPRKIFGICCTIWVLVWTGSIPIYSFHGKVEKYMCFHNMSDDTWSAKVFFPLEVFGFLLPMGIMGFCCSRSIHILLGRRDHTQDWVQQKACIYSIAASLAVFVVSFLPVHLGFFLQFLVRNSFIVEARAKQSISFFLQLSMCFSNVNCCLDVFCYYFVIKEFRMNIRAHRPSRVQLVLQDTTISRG
GPR55 H(170)F, sequence (Q9Y2T6 whole entry H170F): as the sequence (Q9Y2T6 whole entry C260A) above, with H170F, A260C counted along it
T9 sequence (Q9Y2T6 whole entry F246A): as the sequence (Q9Y2T6 whole entry C260A) above, with F246A, A260C counted along it
T4 sequence (Q9Y2T6 whole entry E98A): as the sequence (Q9Y2T6 whole entry C260A) above, with E98A, A260C counted along it
T1 sequence (Q9Y2T6 whole entry F246L): as the sequence (Q9Y2T6 whole entry C260A) above, with F246L, A260C counted along it
GPR55 Q7.36A, sequence (Q9Y2T6 whole entry Q271A): as the sequence (Q9Y2T6 whole entry C260A) above, with A260C, Q271A counted along it
T7 sequence (Q9Y2T6 whole entry K80A): as the sequence (Q9Y2T6 whole entry C260A) above, with K80A, A260C counted along it
GPR55 Q6.58M, sequence (Q9Y2T6 whole entry Q249M): as the sequence (Q9Y2T6 whole entry C260A) above, with Q249M, A260C counted along it
T3 sequence (Q9Y2T6 whole entry Y101F): as the sequence (Q9Y2T6 whole entry C260A) above, with Y101F, A260C counted along it
T8 sequence (Q9Y2T6 whole entry M105A): as the sequence (Q9Y2T6 whole entry C260A) above, with M105A, A260C counted along it
T11 sequence (Q9Y2T6 whole entry Y101L): as the sequence (Q9Y2T6 whole entry C260A) above, with Y101L, A260C counted along it
T12 sequence (Q9Y2T6 whole entry F239A): as the sequence (Q9Y2T6 whole entry C260A) above, with F239A, A260C counted along it
GPR55 Q7.36N, sequence (Q9Y2T6 whole entry Q271N): as the sequence (Q9Y2T6 whole entry C260A) above, with A260C, Q271N counted along it
T6 sequence (Q9Y2T6 whole entry C10A): as the sequence (Q9Y2T6 whole entry C260A) above, with C10A, A260C counted along it
T5 sequence (Q9Y2T6 whole entry E98L): as the sequence (Q9Y2T6 whole entry C260A) above, with E98L, A260C counted along it
T2 sequence (Q9Y2T6 whole entry): as the sequence (Q9Y2T6 whole entry C260A) above, with A260C counted along it

Cc1cccc(N2CCN(C(=O)c3cc(S(=O)(=O)N(C)C)ccc3N3CCCC3)CC2)c1C [ML184, 3-[4-(2,3-dimethylphenyl)piperazine-1-carbonyl]-N,N-dimethyl-4-pyrrolidin-1-ylbenzenesulfonamide]
EC50 [1]: 10500 nM | SRF response compared with WT (in words) ([1]; F6.55L): higher EC50 values than WT | Fold/WT, SRF EC50 ([1]; F6.55L vs WT): 318 fold | EC50 [2]: 56 nM | EC50 [3]: 154 nM | SRE response compared with WT (in words) ([3]; Q7.36N): retains WT signalling | Fold/WT, SRE EC50 ([3]; Q7.36N vs WT): 3 fold | EC50 [4]: 851 nM | SRF response compared with WT (in words) ([4]; Y3.32F): right shifted curves | Fold/WT, SRF EC50 ([4]; Y3.32F vs WT): 26 fold | EC50 [5]: > 30000 nM | SRE response compared with WT (in words) ([5]; E3.29A): profound reduction of receptor signalling; also recorded: very little responses | EC50 [6]: > 30000 nM | SRF response compared with WT (in words) ([6]; E3.29L): reduced responses | EC50 [7]: 635 nM | Fold/WT, SRE EC50 ([7]; C(10)A vs WT): 11 fold | EC50 [8]: 5130 nM | SRE response compared with WT (in words) ([8]; F6.55L): right shifted curves | Fold/WT, SRE EC50 ([8]; F6.55L vs WT): 92 fold | SRF response compared with WT (in words) [9]: not able to induce any response; also recorded: complete loss of signalling | EC50, SRF response ([9]; transfected HEK293, n ≥ 3): NO response | EC50 [10]: 1660 nM | SRE response compared with WT (in words) ([10]; Y3.32F): right shifted SRE response curves | Fold/WT, SRE EC50 ([10]; Y3.32F vs WT): 30 fold | EC50 [11]: 341 nM | SRE response compared with WT (in words) ([11]; H(170)F): slight difference from that of WT | Fold/WT, SRE EC50 ([11]; H(170)F vs WT): 6 fold | SRE response compared with WT (in words) [12]: complete loss of signalling; also recorded: did not show any response | EC50, SRE response ([12]; transfected HEK293, n ≥ 3): NO response | EC50 [13]: > 30000 nM | SRE response compared with WT (in words) ([13]; E3.29L): profound reduction of receptor signalling; also recorded: very little responses | EC50 [14]: 2040 nM | SRF response compared with WT (in words) ([14]; M3.36A): reduced responses | Fold/WT, SRF EC50 ([14]; M3.36A vs WT): 62 fold | EC50 [15]: 72 nM | SRE response compared with WT (in words) ([15]; Q6.58M): retained WT signalling; also recorded: almost identical to that of WT | Fold/WT, SRE EC50 ([15]; Q6.58M vs WT): 1 fold | EC50 [16]: 263 nM | EC50 [17]: 550 nM | SRF response compared with WT (in words) ([17]; F6.55A): higher EC50 values than WT | Fold/WT, SRF EC50 ([17]; F6.55A vs WT): 17 fold | EC50 [18]: 657 nM | Fold/WT, SRE EC50 ([18]; C(260)A vs WT): 12 fold | EC50 [19]: 900 nM | SRE response compared with WT (in words) ([19]; M3.36A): SRE induction comparable to wild-type; also recorded: increased EC50 values | Fold/WT, SRE EC50 ([19]; M3.36A vs WT): 16 fold | EC50 [20]: 864000 nM | SRF response compared with WT (in words) ([20]; Y3.32L): right shifted curves | Fold/WT, SRF EC50 ([20]; Y3.32L vs WT): 26182 fold | EC50 [21]: 363 nM | SRF response compared with WT (in words) ([21]; C(260)A): less response than WT | Fold/WT, SRF EC50 ([21]; C(260)A vs WT): 11 fold | EC50 [22]: 554 nM | SRF response compared with WT (in words) ([22]; C(10)A): less response than WT | Fold/WT, SRF EC50 ([22]; C(10)A vs WT): 17 fold | EC50 [23]: 33 nM | EC50 [24]: 9510 nM | SRE response compared with WT (in words) ([24]; Y3.32L): right shifted SRE response curves | Fold/WT, SRE EC50 ([24]; Y3.32L vs WT): 170 fold | EC50 [25]: 335 nM | SRF response compared with WT (in words) ([25]; F6.48A): reduced responses | Fold/WT, SRF EC50 ([25]; F6.48A vs WT): 10 fold | EC50 [26]: 840 nM | SRE response compared with WT (in words) ([26]; F6.55A): right shifted curves | Fold/WT, SRE EC50 ([26]; F6.55A vs WT): 15 fold | EC50 [27]: 514 nM | SRE response compared with WT (in words) ([27]; F6.48A): SRE induction comparable to wild-type; also recorded: increased EC50 values | Fold/WT, SRE EC50 ([27]; F6.48A vs WT): 9 fold | EC50 [28]: 230 nM | SRE response compared with WT (in words) ([28]; Q7.36A): retains WT signalling | Fold/WT, SRE EC50 ([28]; Q7.36A vs WT): 4 fold | EC50 [29]: > 30000 nM | SRF response compared with WT (in words) ([29]; E3.29A): reduced responses
